Source: PubChem BioAssay (several laboratories)
Most compounds without a hit are left out; they make up all but 2.8% or so of the library.
NPY2 pot ag – potentiates or activates human NPY-Y2 receptor | cells expressing NPY-Y2, potentiator/agonist read-out | activation, % at 3.6 µM | 0.45% of 220,000 active; in the data active = activation above about 27%;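 also: cells stimulated with NPY near EC25 plus isoproterenol at EC100; 0% = vehicle plus submaximal agonist and 100% = vehicle plus saturating agonist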
NPY-Y1 antag – blocks the human neuropeptide Y Y1 receptor | P25929 | HEK293-CNG Y1 cells, membrane potential fluorescence; NPY at EC95, then isoproterenol | inhibition, % at 3.6 µM | 1% of 200,000 active | AID 1040;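 active = inhibition above the campaign mean inhibition of all tested compounds plus 3 SD, cut at about 20% in these data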;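 also: 0% = DMSO wells given NPY plus isoproterenol and 100% = isoproterenol alone without NPY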
Target sequence (P25929 whole entry, looked up): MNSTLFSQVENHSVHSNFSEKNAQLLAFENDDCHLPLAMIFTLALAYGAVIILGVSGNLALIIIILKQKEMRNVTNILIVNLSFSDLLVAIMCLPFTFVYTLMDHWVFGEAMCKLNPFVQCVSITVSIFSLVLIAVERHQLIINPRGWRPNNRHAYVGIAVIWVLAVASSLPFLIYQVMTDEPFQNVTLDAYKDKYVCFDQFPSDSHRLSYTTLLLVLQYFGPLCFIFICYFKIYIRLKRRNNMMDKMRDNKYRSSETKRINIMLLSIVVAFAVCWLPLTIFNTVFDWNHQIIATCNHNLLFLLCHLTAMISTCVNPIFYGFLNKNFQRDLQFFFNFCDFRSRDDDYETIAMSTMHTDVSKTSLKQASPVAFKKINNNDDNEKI
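Benchmarks – high control isoproterenol alone, low control NPY with isoproterenol · Material – HEK293 Y1/CNG channel cell line · Times – dye 3 h, compound 60 min room temperature, stimulation 45 min · Probe or stimulus – NPY (25 nM), isoproterenol (1 µM), Ro 20-1724 (25 µM) · Evaluation – % inhibition of NPY effect · Signal – fluorescence, membrane potential probe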
PGE2 EP2 inh – inhibitors of human EP2 prostaglandin E2 receptor; P43116; C6 glioma cells expressing human EP2, cAMP TR-FRET; cells stimulated with saturating PGE2; inhibition, % at 25 µM; 0.52% of 260,000 active;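 active = percent inhibition above 40 after rounding to a whole number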;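 also: rat C6 glioma host cells with rolipram phosphodiesterase inhibitor present; the protocol text gives 20 µM as final concentration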
Target sequence (P43116 whole entry, looked up): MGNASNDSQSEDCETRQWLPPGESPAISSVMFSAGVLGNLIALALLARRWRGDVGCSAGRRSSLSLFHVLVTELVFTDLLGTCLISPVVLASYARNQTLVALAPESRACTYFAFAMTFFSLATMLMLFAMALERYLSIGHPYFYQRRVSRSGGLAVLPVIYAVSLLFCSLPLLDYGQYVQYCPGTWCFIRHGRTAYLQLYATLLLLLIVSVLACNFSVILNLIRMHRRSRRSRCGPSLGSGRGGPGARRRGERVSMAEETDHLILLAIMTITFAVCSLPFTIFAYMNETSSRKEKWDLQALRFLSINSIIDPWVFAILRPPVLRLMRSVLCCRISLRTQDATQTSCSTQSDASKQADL
EP2 modulator – modulates human prostaglandin E2 receptor EP2 signaling | P43116 | EP2-expressing cells, cAMP HTRF FRET, PGE2 co-stimulation | induction, % at 25 µM | 0.83% of 260,000 active | AID 940;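 active = compounds whose cAMP rise, as percent of the full-agonist control response, exceeds 60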;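 also: rat C6 glioma line stably carrying human EP2 under a CMV promoter; the protocol text gives 20 µM as final concentration; 100% = response of wells given 1 µM PGE2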
NPY1 pot ag – potentiates or activates human NPY-Y1 receptor | P25929 | AID 1304 | 0.37% of 220,000 active | NPY-Y1 expressing cells, potentiator/agonist activation | activation, % at 3.6 µM; in the data active = activation above about 33%, passing the limit was not always enough;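 also: cells stimulated with NPY at EC10 then isoproterenol at EC100; 0% = low agonist plus stimulus and 100% = saturating agonist plus stimulus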
NPY-Y2 antag – NPY-Y2 (human) receptor antagonism; NPY-Y2 expressing cells, antagonist mode; inhibition, % at 2.7 µM; 0.99% of 140,000 active; AID 793; in the data active = inhibition above about 17%;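 also: 0% = vehicle with agonist challenge and 100% = reference antagonist with challenge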
NPY-Y2 pot conf – human NPY-Y2 potentiation or agonism, confirmation; 20% of 450 active; shares compounds with NPY2 pot ag; activation, % at 3.6 µM; AID 1539; cell-based NPY-Y2 potentiator/agonist assay; in the data active = activation above about 33%
NPY-Y1 potentiator – counter-screen for NPY-Y2 potentiators or agonists: NPY-Y1 potentiators or agonists | 20% of 450 active | activation, % at 3.6 µM | AID 1651 | Y1 HEK293-CNG cells, membrane potential fluorescence | shares compounds with NPY2 pot ag; in the data active = activation above about 45%;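 also: cells stimulated with submaximal NPY then isoproterenol with phosphodiesterase inhibitor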
NPY-Y1 ag 2 – human NPY-Y1 agonism as NPY-Y2 potentiator counter-screen; activation, % at 3.6 µM; 37% of 450 active; shares compounds with NPY2 pot ag; HEK293 Y1-CNGC, membrane potential fluorescence;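 active = activation above the mean of DMSO-only control wells plus 3 SD, cut at about 18% in these data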;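 also: cells stimulated with 1 µM isoproterenol plus the PDE inhibitor Ro 20-1724; 0% = isoproterenol with DMSO and no NPY and 100% = 40 nM NPY; Y1 agonists lower the membrane potential dye signal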
CNGC inhibitor – counter-screen for NPY-Y2 potentiators: inhibitors of CNG channel activity; HEK293-CNG parental, isoproterenol cAMP, membrane potential fluorescence; 32% of 450 active; AID 1703; shares compounds with NPY2 pot ag; inhibition, % at 3.6 µM;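 active = inhibition above the control-well mean plus 3 SD of those wells, cut at about 22% in these data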;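 also: 0% = DMSO with isoproterenol and 100% = DMSO without isoproterenol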
Y2 agonist ctr – counter-screen for NPY-Y2 potentiators: agonists of human NPY-Y2 | shares compounds with NPY2 pot ag | HEK293 Y2/CNGC cells, membrane potential fluorescence, agonist mode | activation, % at 3.6 µM | AID 1710 | 56% of 450 active;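 active = activation above the mean of solvent-only control wells plus 3 SD, cut at about 10% in these data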;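 also: cells stimulated by isoproterenol with no NPY added so direct agonism is tested; 0% = DMSO with isoproterenol alone and 100% = NPY at EC100 plus isoproterenol; agonism lowers probe fluorescence through less cAMP and CNG channel opening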
* marks the source's active call; other numbers are inactive results; . = not tested or not shown.

SMILES	NPY2 pot ag	NPY-Y1 antag	PGE2 EP2 inh	EP2 modulator	NPY1 pot ag	NPY-Y2 antag	NPY-Y2 pot conf	NPY-Y1 potentiator	NPY-Y1 ag 2	CNGC inhibitor	Y2 agonist ctr
Cc1nc2c(c(=O)[nH]1)CCN(Cc1ccc3ccccc3n1)C2	.	.	4	-44	.	.	.	.	.	.	.
CCC(OC(=O)C1=Cc2ccccc2OC1)C(=O)NCC1CCCO1 (configuration not stated)	.	.	9	-68	.	.	.	.	.	.	.
CC(=O)N(c1ccccc1C)C1CCCC1	5	-6	6	14	5	2	.	.	.	.	.
CCc1ccc(NC(=S)N(Cc2ccc(Cl)cc2)Cc2ccc(C(=O)O)cc2)cc1	32*	0	3	-28	1	.	8	20	16	14	6
COC1OC(CO)C(O)C(O)C1O (configuration not stated)	-8	2	10	13	1	.	.	.	.	.	.
Nc1[nH]nc2c1NN(c1ccc(Cl)cc1Cl)N2	32*	-4	4	-55	37	-6	27	29	17	24*	21*
C#CCSc1nc(N)c2c(n1)OC(N)=C(C#N)C2c1cccnc1 (configuration not stated)	58*	-4	6	-13	4	.	21	25	16	-4	6
COc1ccc(C(=O)NC(=S)Nc2ccc(CN3CCOCC3)cc2)cc1OC	-41	.	7	-21	-6	.	.	.	.	.	.
CCOC(=O)C(CCCCCCC(NC(C)=O)(C(=O)OCC)C(=O)OCC)(NC(C)=O)C(=O)OCC	-12	.	7	4	3	.	.	.	.	.	.
CCCOc1ccc(C(=O)Nc2nnn(CC)n2)cc1	.	.	10	-24	.	.	.	.	.	.	.
Cc1ccc(NS(=O)(=O)c2cc([N+](=O)[O-])ccc2NNC(=S)Nc2cccc(Cl)c2)c(C)c1	31*	-11	16	6	38	-7	76*	97*	79*	62*	75*
CN(C)c1cccc(C(=O)N2CCc3c(nc(N4CCCC4)[nH]c3=O)C2)c1	.	.	.	-26	.	.	.	.	.	.	.
COC(=O)CNC(c1ccccc1)c1cc(Br)ccc1NC(=O)OCc1ccccc1 (configuration not stated)	-24	14	7	33	-12	10	.	.	.	.	.
N#Cc1c(NC(=O)CN2CCN(c3ccccc3F)CC2)sc2c1CCCC2	.	.	12	2	.	.	.	.	.	.	.
O=C(COC(=O)c1ccco1)Nc1nc2ccc([N+](=O)[O-])cc2s1	42*	.	18	-35	30	.	31	50*	53*	40*	49*
C=C(C)Cn1c(NCCN(CC)CC)nc2c1c(=O)[nH]c(=O)n2C	.	.	9	-15	.	.	.	.	.	.	.
CCOC(=O)N1CCN(c2c(-c3ccccc3)c3cc(Cl)ccc3[nH]c2=O)CC1	-4	0	.	30	2	3	.	.	.	.	.
Cc1[nH]c2ccccc2c1/C=N/NC(=O)c1cccc(S(=O)(=O)Nc2cccc(C(F)(F)F)c2)c1	42*	-3	9	-89	39	.	41*	60*	46*	35*	40*
O=C(O)C1CC1C(=O)Nc1cc(F)ccc1F (configuration not stated)	28*	-1	5	20	7	.	-5	0	-1	0	-3
COc1nc(/C=C/N(C)C)c([N+](=O)[O-])c(OC)n1	102*	.	13	-2	28	.	-1	-3	-6	-18	-10
O=C(O)c1cc(-c2ccc(-c3ccc(-c4cc(C(=O)O)c5cc(Cl)ccc5n4)cc3)cc2)nc2ccc(Cl)cc12	.	.	21	-11	.	.	.	.	.	.	.
COc1ccc(CCNc2ccc(N3C(=O)CC(C)C3=O)cc2[N+](=O)[O-])cc1OC (configuration not stated)	37*	7	4	-26	-6	.	0	-36	-37	-17	-1
Cc1nc2cc(Cl)c(NC(=O)C3CC3)cc2c(=O)n1Cc1ccccc1	.	.	11	-12	.	.	.	.	.	.	.
Oc1ccccc1N=Nc1ccccc1O	29*	-4	2	-35	32	.	36*	46*	30*	27*	43*
NC(=O)CSc1nc2ccccc2c(=O)n1CCc1ccccc1	.	.	12	-62	.	.	.	.	.	.	.
SMILES	NPY2 pot ag	NPY-Y1 antag	PGE2 EP2 inh	EP2 modulator	NPY1 pot ag	NPY-Y2 antag	NPY-Y2 pot conf	NPY-Y1 potentiator	NPY-Y1 ag 2	CNGC inhibitor	Y2 agonist ctr
OCCN1CCN(CCn2c(-c3ccc(Cl)cc3)cn3c4ccccc4nc23)CC1	.	.	18	-57	.	.	.	.	.	.	.
COc1cccc(-c2noc3c2CN(C(=O)c2cnc(SC)nc2)CC3)c1	.	.	8	-48	.	.	.	.	.	.	.
Cc1ccc2sc(N(CCCN(C)C)C(=O)c3ccc(Br)s3)nc2c1C	52*	17	8	-26	29	.	69*	78*	84*	62*	65*
Cc1cccc2c(N)c3c(nc12)CCCC3 (tested in a mixture with another compound)	49*	5	9	-3	33	.	52*	64*	-1	10	48*
Cc1ccsc1CN(CCCN1CCOCC1)Cc1ccccc1F	.	.	2	-39	.	.	.	.	.	.	.
N#C/C(=N\Nc1ccc(Cl)c(Cl)c1)C(=O)C1CC1	63*	.	8	-52	13	.	3	-38	-7	-9	5
CC(SC(=S)N1CCCC1)C(=O)O (configuration not stated)	37*	0	12	31	20	.	-3	-7	0	2	13*
Cc1sc2cc3c(c(C(=O)c4ccccc4)[n+]2c1C)-c1cccc2cccc-3c12	31*	1	17	-38	16	6	20	11	8	9	16*
CC(C)c1nnc(NC(=O)CCC(=O)Nc2ccc3cn[nH]c3c2)s1	39*	.	4	-9	-4	.	0	-1	4	6	13*
Cc1ccc(Cl)cc1NC(=O)c1cc2ccccc2cc1O	45*	.	24	-10	37	.	8	15	-5	20	19*
Cc1c(CN(C)C)c2c(n1Cc1ccccc1)C(=O)c1ccc(Br)cc1-2	28*	-3	7	21	26	-1	25	28	35*	24*	29*
